Assay [1] deals with Histamine H1 receptor (Cavia porcellus) (UniProt P31389). As to conditions: 10 uM.
The target is the same in assay [2]. Description: Intrinsic activity was reported in endothelium-denuded guinea pig(pre contracted with PGF-2 alpha) at a concentration of 10 uM. The assay is classed as functional. The gist of the method:
(§1)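 Endothelium-denuded guinea-pig aortic rings, set up as in the contraction assay, challenged twice with PGF2α (10 µM). Rings were precontracted with a threshold PGF2α level (usually 0.4–1.5 µM, 10–20% of the 10 µM response).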

Assay [3] has as its target T1, Histamine H1 receptor (Cavia porcellus, UniProt P31389). Kind of assay: Relative potency was recorded in endothelium-denuded guinea pig; value ranges from 5.75 to 6.25. The assay is classed as functional. The note with it: read-out: pA2 (converted). The gist of the method: (§2)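 Guinea-pig thoracic aortic rings (2–4 mm), endothelium rubbed off, isometric (10 mN), modified Krebs-Henseleit (1.80 mM Ca2+), 37 °C. Cimetidine, corticosterone and cocaine (30 µM each), prazosin and yohimbine (0.3 µM each) and propranolol (0.1 µM) were present. […] The pEC50 shift was corrected using untreated control preparations.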

For assay [4], the target named is T2, Histamine H1 receptor (Rattus norvegicus, UniProt P31390). Kind of assay: Relative potency was recorded in relaxed rat aortic rings with intact endothelium, submaximally precontracted with 15.8 nM U-46,619 value. As to conditions: read-out: pA2 (converted). The assay is classed as functional, tissue-based, Aorta.
T2 sequence (P31390 whole entry): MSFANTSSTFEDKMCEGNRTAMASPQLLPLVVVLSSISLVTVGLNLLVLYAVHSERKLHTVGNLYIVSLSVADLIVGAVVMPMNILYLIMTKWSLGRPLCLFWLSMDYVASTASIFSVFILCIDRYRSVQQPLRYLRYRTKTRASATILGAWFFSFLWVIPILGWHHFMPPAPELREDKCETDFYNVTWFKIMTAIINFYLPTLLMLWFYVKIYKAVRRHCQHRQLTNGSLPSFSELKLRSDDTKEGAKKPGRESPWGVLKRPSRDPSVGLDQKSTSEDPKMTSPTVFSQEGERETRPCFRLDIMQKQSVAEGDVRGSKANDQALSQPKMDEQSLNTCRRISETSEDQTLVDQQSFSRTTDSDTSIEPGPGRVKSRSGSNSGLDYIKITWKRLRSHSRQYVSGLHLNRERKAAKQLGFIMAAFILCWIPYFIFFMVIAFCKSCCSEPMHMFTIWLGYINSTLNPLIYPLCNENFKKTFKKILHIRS
In assay [5] the target is T1, Histamine H1 receptor. Description: Relative potency was recorded in endothelium-denuded guinea pig(pre contracted with PGF-2 alpha); value ranges from 5.76 to 6.40. The assay is classed as functional. As to conditions: read-out: pA2 (converted). Put shortly:
as §1

Assay [6] concerns the target T3, Alpha-1D adrenergic receptor (Rattus norvegicus, UniProt P23944).
T3 sequence (P23944 whole entry): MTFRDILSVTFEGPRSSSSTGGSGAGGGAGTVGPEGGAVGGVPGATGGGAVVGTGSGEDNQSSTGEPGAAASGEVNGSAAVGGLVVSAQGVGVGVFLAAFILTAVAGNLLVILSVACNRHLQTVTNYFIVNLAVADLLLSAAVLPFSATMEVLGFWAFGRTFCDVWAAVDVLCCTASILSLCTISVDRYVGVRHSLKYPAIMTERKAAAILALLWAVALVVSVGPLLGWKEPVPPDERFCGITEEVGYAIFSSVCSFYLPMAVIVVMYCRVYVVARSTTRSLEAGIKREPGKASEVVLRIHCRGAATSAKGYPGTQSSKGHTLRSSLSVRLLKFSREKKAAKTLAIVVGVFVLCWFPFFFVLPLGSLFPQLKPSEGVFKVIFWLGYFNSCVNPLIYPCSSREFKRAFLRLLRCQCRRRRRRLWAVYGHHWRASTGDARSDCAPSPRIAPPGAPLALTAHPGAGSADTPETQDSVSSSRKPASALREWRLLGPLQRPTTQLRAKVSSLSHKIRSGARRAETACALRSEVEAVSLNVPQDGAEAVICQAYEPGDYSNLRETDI
Description: Compound was evaluated for its antagonist affinity towards Alpha-1D adrenergic receptor of rat. Type of assay: functional. The note with it: read-out: pA2 (converted). Put shortly: (§3)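 Functional antagonism in rat tissues: α1D (thoracic aorta), 5-HT2A (tail artery), 5-HT4 (oesophageal tunica muscularis mucosae). Results are given as apparent pA2 from single-concentration rightward shifts, or pD'2 when only curve depression occurred.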

In assay [7] the target is 5-hydroxytryptamine receptor 4 (Rattus norvegicus, UniProt Q62758). Kind of assay: Compound was evaluated for its antagonist affinity towards 5-hydroxytryptamine 4 receptor of rat. The note with it: read-out: pA2 (converted). Type of assay: functional. The gist of the method: as §3
Sequence of 5-hydroxytryptamine receptor 4 (Q62758 whole entry): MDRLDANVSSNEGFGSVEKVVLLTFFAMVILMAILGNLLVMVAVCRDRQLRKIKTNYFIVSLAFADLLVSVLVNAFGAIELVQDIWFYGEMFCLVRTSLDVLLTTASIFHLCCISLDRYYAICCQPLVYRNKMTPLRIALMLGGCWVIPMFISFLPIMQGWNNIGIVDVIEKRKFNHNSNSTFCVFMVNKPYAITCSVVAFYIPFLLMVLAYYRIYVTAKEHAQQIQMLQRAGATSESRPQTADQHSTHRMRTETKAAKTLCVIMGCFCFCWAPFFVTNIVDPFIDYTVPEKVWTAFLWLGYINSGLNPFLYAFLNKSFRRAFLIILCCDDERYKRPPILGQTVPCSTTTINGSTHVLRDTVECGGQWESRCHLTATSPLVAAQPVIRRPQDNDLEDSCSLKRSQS
Assay [8] concerns the target T1, Histamine H1 receptor. Description: Antagonism of guinea pig ileum contraction at 100 nM mepyramine. Type of assay: functional, tissue-based. As to conditions: in the assay text read “at 1-30 nM mepyramine” for “at 100 nM mepyramine”; read-out: pA2 (converted). The gist of the method: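 Guinea-pig whole ileal segments (2.0–2.5 cm), isotonic, preload 0.5 g, Tyrode's at 37 °C, 95% O2/5% CO2, with 0.1 µM atropine throughout. […] Apparent pA2 = −log c + log(r−1); full pA2 from Schild plot, slope fixed at 1.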

The target of assay [9] is T1, Histamine H1 receptor. Description: Effective concentration for agonism activity in Endothelium-Denuded guinea pig aortic segment. Type of assay: functional, tissue-based, Aorta. The gist of the method: as §2
Assay [10] concerns the target Muscarinic acetylcholine receptor M3 (Cavia porcellus, UniProt Q8VH26). Description: Compound was evaluated for its antagonist affinity towards Muscarinic acetylcholine receptor M3 of guinea pig. The note with it: read-out: pA2 (converted). Type of assay: functional. The gist of the method: (§4)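 Functional antagonism assays in guinea-pig tissues, each run with 1 µM mepyramine present: M3 (whole ileum), β1 (right atrium), 5-HT1B (iliac artery), 5-HT3 (quiescent ileal longitudinal muscle with myenteric plexus). Results are given as apparent pA2, or pD'2 when only curve depression occurred.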

Assay [11] concerns the target T2, Histamine H1 receptor. Description: Compound was evaluated for mepyramine antagonism effects in rat aorta (relaxation) at a mepyramine concentration of 100 nM. The assay is classed as functional, tissue-based. The note with it: read-out: pA2 (converted).
In assay [12] the target is T1, Histamine H1 receptor. Kind of assay: Effective concentration for agonist activity in guinea pig ileum whole segment. The assay is classed as functional, tissue-based.
Assay [13] concerns the target 5-hydroxytryptamine receptor 2A (Rattus norvegicus, UniProt P14842). Kind of assay: Compound was evaluated for its antagonist affinity towards 5-hydroxytryptamine 2A receptor of rat. The assay is classed as functional. The note with it: read-out: pA2 (converted). The gist of the method:
as §3

Assay [14] addresses T1, Histamine H1 receptor. Description: Compound was evaluated for mepyramine antagonism effects in guinea pig aorta (contraction) at a mepyramine concentration of 100 nM. Type of assay: functional, tissue-based. As to conditions: read-out: pA2 (converted). Put shortly: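 Guinea-pig aortic rings with endothelium damaged, isometric (10 mN), 37 °C Krebs-Henseleit. Agonist curves were run with mepyramine (100 nM, about 60 min) after threshold PGF2α precontraction. Apparent pA2 = −log c + log(r−1).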

Another assay addresses Histamine H3 receptor (Cavia porcellus, UniProt Q9JI35). Kind of assay: Compound was evaluated for its antagonist affinity towards Histamine H3 receptor of guinea pig. Type of assay: functional. The note with it: read-out: pA2 (converted). Put shortly:
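Electrically stimulated guinea-pig ileal longitudinal muscle with myenteric plexus, isometric (7.5 mN). Cumulative (R)-α-methylhistamine curves were run with and without test compound (20 min), with 1 µM mepyramine present. Values were apparent pA2, or pD'2 where curves were depressed.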

Assay [15] concerns the target Beta-1 adrenergic receptor (Cavia porcellus, UniProt B0FL73). Kind of assay: Compound was evaluated for its antagonist affinity towards Beta-1 adrenergic receptor of guinea pig. Type of assay: functional. The note with it: read-out: pA2 (converted). Put shortly:
as §4

For another assay, the target named is Histamine H2 receptor (Cavia porcellus, UniProt P47747). Kind of assay: Compound was evaluated for its antagonist affinity towards Histamine H2 receptor of guinea pig. The assay is classed as functional. As to conditions: read-out: pA2 (converted).
Sequence of Histamine H2 receptor (P47747 whole entry): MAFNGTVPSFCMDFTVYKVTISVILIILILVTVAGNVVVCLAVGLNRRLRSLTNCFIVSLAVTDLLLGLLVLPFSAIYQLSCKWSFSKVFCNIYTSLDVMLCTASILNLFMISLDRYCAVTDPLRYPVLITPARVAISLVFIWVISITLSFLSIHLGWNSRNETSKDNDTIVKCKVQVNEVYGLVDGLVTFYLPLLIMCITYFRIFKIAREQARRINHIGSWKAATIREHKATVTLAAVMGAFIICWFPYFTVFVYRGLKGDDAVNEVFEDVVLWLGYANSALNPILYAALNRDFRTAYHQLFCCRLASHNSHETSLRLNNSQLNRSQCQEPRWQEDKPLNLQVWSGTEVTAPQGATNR
The target of assay [16] is 5-hydroxytryptamine receptor 1B (Cavia porcellus). Description: Compound was evaluated for its antagonist affinity towards 5-hydroxytryptamine 1B receptor of guinea pig. The note with it: read-out: pA2 (converted).
In assay [17] the target is T2, Histamine H1 receptor. Kind of assay: Effective concentration for agonism activity in relaxed rat aortic rings with intact endothelium, submaximally precontracted with 15.8 nM U-46,619. The assay is classed as functional, tissue-based, Aorta.

pEC50: −log10 of the molar value. “And” between values parts separate entries of the source, which are not always exact repeats. Equal values may be shown once. Where only a bound is given, the exact number is not on record here.

T1 sequence (P31389 whole entry): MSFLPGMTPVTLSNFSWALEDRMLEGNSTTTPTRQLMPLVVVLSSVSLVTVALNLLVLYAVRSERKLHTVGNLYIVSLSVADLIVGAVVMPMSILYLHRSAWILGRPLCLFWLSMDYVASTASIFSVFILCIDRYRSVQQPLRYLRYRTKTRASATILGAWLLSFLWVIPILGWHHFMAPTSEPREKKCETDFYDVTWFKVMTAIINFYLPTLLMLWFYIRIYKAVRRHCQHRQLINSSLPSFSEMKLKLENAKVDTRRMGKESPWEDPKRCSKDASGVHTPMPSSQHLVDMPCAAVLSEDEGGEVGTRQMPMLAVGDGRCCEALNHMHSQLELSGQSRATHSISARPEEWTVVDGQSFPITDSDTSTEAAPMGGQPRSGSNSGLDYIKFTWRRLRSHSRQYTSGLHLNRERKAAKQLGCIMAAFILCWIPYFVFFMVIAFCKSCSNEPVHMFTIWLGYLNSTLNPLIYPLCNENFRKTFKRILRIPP
Sequence of Histamine H1 receptor (Cavia porcellus) (P31389 whole entry): as above
Sequence of Muscarinic acetylcholine receptor M3 (Q8VH26 whole entry): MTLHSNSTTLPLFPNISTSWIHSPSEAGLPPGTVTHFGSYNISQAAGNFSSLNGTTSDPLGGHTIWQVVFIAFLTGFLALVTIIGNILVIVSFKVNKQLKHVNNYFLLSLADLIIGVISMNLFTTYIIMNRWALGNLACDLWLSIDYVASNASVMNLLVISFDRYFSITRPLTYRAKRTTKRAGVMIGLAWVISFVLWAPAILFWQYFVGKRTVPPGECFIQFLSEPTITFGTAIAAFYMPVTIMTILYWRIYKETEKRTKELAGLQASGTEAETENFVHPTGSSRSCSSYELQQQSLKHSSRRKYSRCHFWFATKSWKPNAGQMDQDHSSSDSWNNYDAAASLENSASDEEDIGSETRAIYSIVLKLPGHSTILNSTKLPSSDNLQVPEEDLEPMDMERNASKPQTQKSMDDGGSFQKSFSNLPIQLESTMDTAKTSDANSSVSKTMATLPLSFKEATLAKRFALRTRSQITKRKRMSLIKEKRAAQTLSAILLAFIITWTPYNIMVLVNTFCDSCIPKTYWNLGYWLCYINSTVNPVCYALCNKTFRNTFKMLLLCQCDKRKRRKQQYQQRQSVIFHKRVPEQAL
Sequence of Beta-1 adrenergic receptor (B0FL73 whole entry): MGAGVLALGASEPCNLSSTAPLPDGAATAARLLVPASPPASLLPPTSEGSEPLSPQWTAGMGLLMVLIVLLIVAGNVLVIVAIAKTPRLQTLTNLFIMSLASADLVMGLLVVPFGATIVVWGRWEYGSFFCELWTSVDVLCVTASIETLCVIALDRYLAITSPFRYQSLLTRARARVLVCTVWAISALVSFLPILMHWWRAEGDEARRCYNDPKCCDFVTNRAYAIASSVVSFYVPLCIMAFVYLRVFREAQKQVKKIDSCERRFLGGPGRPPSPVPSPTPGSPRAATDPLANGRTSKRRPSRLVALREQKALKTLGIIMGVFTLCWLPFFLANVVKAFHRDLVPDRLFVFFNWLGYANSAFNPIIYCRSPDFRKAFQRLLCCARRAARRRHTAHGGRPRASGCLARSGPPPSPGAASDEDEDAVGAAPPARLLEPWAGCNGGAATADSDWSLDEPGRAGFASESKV
Sequence of Histamine H3 receptor (Q9JI35 whole entry): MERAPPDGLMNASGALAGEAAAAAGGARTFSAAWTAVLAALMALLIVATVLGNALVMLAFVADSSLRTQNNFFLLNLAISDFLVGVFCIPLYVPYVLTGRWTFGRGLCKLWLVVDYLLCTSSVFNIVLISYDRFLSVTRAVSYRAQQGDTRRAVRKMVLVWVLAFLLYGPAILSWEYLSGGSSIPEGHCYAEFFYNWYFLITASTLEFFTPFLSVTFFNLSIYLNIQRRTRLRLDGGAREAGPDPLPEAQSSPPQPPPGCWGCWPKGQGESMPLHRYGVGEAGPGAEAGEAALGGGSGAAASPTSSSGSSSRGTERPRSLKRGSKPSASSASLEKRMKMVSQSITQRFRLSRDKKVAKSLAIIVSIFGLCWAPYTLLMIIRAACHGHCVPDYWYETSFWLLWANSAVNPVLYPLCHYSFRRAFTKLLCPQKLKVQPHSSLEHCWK
Sequence of 5-hydroxytryptamine receptor 2A (P14842 whole entry): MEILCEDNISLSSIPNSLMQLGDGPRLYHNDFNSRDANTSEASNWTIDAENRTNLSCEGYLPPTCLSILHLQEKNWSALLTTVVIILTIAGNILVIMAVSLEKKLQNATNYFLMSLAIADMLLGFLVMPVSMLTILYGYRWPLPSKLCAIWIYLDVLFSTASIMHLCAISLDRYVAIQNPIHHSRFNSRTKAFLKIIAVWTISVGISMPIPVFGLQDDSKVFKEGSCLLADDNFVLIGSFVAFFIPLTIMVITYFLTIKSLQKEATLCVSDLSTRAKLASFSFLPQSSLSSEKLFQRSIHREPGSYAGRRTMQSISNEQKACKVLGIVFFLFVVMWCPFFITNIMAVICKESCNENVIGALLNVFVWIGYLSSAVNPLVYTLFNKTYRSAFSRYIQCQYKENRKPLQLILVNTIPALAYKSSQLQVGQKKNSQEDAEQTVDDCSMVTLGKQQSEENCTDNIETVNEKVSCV

Consider `NCCc1c[nH]c(CCCCC(c2ccccc2)c2ccccc2)n1`, for which the Emax in [1] and in [2] was 0 each time. In addition, the Kb on Histamine H1 receptor [3] was 1000 nM; at Histamine H1 receptor [4] it was 1070 nM; on Histamine H1 receptor [5], 832 nM.

The term pEC50 denotes the negative decadic logarithm of the EC50, by convention in mol/L. In the case of `NCCc1cnc(CCC(c2ccccc2)c2ccccc2)[nH]1`, the Kb in assay [6] was 3550 nM; in [7], over 3160 nM; on Histamine H1 receptor [8], 0.776 nM; in assay [10] it was 2820 nM; at Histamine H1 receptor [11] it was 9.12 nM; in assay [13] it was 6460 nM. The Kb is 1.58 nM and 0.977 nM on Histamine H1 receptor [14]; over 1580 nM on Histamine H3 receptor; 45700 nM in [15]; 34700 nM on Histamine H2 receptor; 14100 nM in [16]. Also, the pEC50 is 5.71 and 6.51 on Histamine H1 receptor [9]; 6.74 on Histamine H1 receptor [12]; 6.07 on Histamine H1 receptor [17].

These data come from ChEMBL document CHEMBL1132974 (J Med Chem, 2000).
